How the values were obtained:
DIO-C57BL/6J mice = assay: In vivo pharmacological evaluation in diet-induced obese mice; set-up: species or system mouse; conditions: YR4-42 50 mg/kg
Procedure, shortened: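 Male C57BL/6J mice (6 weeks old) on 60%-fat diet for 10 weeks, continued throughout; 16-week-old DIO mice randomised, n = 12/group, gavaged 38 days with 0.5% CMC-Na vehicle, pioglitazone 25 mg/kg or test compound 50 mg/kg; chow-fed vehicle controls. Body weight every 2 days; insulin tolerance test day 14 (AUC); day 38 liver weighed, TG/TC/FFA by kits normalised to tissue weight; mean ± SEM.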

[1] = target: T1, PPARγ ligand-binding domain (LBD) (Homo sapiens, UniProt P37231); assay: PPARγLBD-Gal4-luciferase reporter transactivation assay; format: cell-based; conditions: 20 μmol/L GW9662, 10 μmol/L YR4-42; Figure 1H
T1 sequence (P37231 204-505): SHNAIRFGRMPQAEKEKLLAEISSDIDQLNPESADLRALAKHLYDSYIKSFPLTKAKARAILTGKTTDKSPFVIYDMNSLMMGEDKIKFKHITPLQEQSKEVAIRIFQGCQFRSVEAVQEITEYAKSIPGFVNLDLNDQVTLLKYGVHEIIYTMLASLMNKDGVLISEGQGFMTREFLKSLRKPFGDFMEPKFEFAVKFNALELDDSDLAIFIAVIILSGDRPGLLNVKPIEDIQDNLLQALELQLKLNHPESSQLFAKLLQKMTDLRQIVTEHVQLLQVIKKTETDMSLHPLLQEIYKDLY

| effect of antagonist on PPARγ transactivation induced by YR4-42 [1] | Compound | hepatic TG, total cholesterol and FFA (DIO-C57BL/6J mice; 38th day, pioglitazone 25 mg/kg oral, Figure 3K-M) | body weight of DIO mice (DIO-C57BL/6J mice; oral gavage 38 days, pioglitazone 25 mg/kg, Figure 3A,B) |
| --- | --- | --- | --- |
|  | CCc1ccc(CCOc2ccc(CC3SC(=O)NC3=O)cc2)nc1 (stereo not drawn) [pioglitazone] | increased | further enhanced weight gain |
| inhibited | O=C(Nc1ccccc1)c1cc([N+](=O)[O-])ccc1Cl [GW9662] |  |  |

— publication PMC6851555 (Diabetes, Obesity & Metabolism, 2019)
